Active and inactive are the calls of the source. No cut-off for these calls is given here.
Legend:
MGC-803 [1] = experiment: Antiproliferative activity against human MGC803 cells after 72 hrs by MTT assay; assay type: functional, cell-based; settings: MGC-803, 72 h
Outline: (§1)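 Cells in exponential growth were plated at 3,000 per well and left 24 h. Medium was then replaced with fresh medium holding graded compound concentrations, and incubation ran 72 h. Viability was read by MTT at 570 nm.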

NCI-H1650 = experiment: Antiproliferative activity against human NCI-H1650 cells after 72 hrs by MTT assay; assay type: functional, cell-based; settings: NCI-H1650, 72 h; outline: as §1
HGC-27 = experiment: Antiproliferative activity against human HGC27 cells after 72 hrs by MTT assay; assay type: functional, cell-based; settings: HGC-27, 72 h; outline: as §1
MGC-803 [2] = experiment: Induction of apoptosis in human MGC803 cells after 24 hrs by annexin V-FITC/propidium iodide staining-based assay; assay type: functional, cell-based
GES1 = experiment: Cytotoxicity against human GES-1 cells after 72 hrs by MTT assay; assay type: cell-based; settings: GES1, 72 h; outline: as §1
[3] = Selectivity index, ratio of IC50 for human GES-1 cells to IC50 for human MGC803 cells; assay type: functional
Outline: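 SI equals IC50 in GES-1 divided by IC50 in MGC803. Both IC50s come from 72 h exposure in the MTT viability assay, with 3,000 cells/well plated 24 h before dosing. Each is the mean ± SD of three independent experiments.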

MGC-803 [4] = experiment: Induction of apoptosis in human MGC803 cells at 1 uM after 24 hrs by annexin V-FITC/propidium iodide staining-based assay (reference value: 2.3%); assay type: functional
MGC-803 [5] = experiment: Induction of apoptosis in human MGC803 cells assessed as increase in Bax protein levels after 24 by Western blot analysis; assay type: functional, cell-based
Outline: (§2)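 After 24 h treatment at graded concentrations, MGC803 were lysed 30 min in RIPA buffer with protease inhibitors and spun at 12,000 rpm for 10 min at 4 °C. Protein was quantified by BCA, then run on SDS-PAGE and blotted to nitrocellulose. Membranes were blocked in 5% milk for 2 h, incubated with primary antibodies overnight at 4 °C, then secondary (1:5000) for 2 h. Detection was by ECL.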

MGC-803 [6] = experiment: Induction of apoptosis in human MGC803 cells assessed as formation of apoptotic bodies at 1 to 5 uM after 24 hrs by Hoechst 33258 staining-based fluorescence microscopic analysis; assay type: functional, cell-based
Outline: (§3)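 MGC803 were seeded at 2×10^5/well and allowed to adhere overnight. They were exposed to graded concentrations for 24 h, then stained with Hoechst 33258 for 30 min in the dark. Nuclear morphology was examined by fluorescence microscopy.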

MGC-803 [7] = experiment: Antiproliferative activity against human MGC803 cells assessed as reduction in colony formation at 3 uM after 9 days by crystal violet staining-based clonogenic assay relative to control; assay type: functional; settings: MGC-803, 216 h
Outline: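 MGC803 were seeded at 1000 cells/well, allowed 24 h, then given fresh medium with graded compound concentrations for 9 days. Cells were PBS-washed, fixed in 4% paraformaldehyde and stained with 0.1% crystal violet. A colony was counted as >10 cells. Inhibition rate = (1 − treated count/control count) × 100%. Run in triplicate.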

MGC-803 [8] = experiment: Antimigratory activity against human MGC803 cells assessed as reduction in wound healing at 1 uM by inverted microscopic method; assay type: functional, cell-based; settings: TDE = time-dependent effect
Outline: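 MGC803 in 24-well format were scratched with a 10 µL tip. Cells were then incubated with graded compound concentrations for the indicated times. Wound closure was photographed under an inverted microscope.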

MGC-803 [9] = experiment: Induction of apoptosis in human MGC803 cells assessed as chromatin shrinkage at 1 to 5 uM after 24 hrs by Hoechst 33258 staining-based fluorescence microscopic analysis; assay type: functional, cell-based; outline: as §3
MGC-803 [10] = experiment: Induction of apoptosis in human MGC803 cells assessed as increase in cleaved caspase-3 protein levels at 1 to 5 uM after 24 by Western blot analysis; assay type: functional, cell-based; outline: as §2
MGC-803 [11] = experiment: Induction of apoptosis in human MGC803 cells at 5 uM after 24 hrs by annexin V-FITC/propidium iodide staining-based assay (reference value: 2.3%); assay type: functional
MGC-803 [12] = experiment: Induction of apoptosis in human MGC803 cells at 2 uM after 24 hrs by annexin V-FITC/propidium iodide staining-based assay (reference value: 2.3%); assay type: functional
MGC-803 [13] = experiment: Induction of apoptosis in human MGC803 cells assessed as cell rounding at 1 to 5 uM after 24 hrs by Hoechst 33258 staining-based fluorescence microscopic analysis; assay type: functional; outline: as §3
MGC-803 [14] = experiment: Induction of apoptosis in human MGC803 cells assessed as increase in cleaved caspase-9 protein levels at 1 to 5 uM after 24 by Western blot analysis; assay type: functional, cell-based; outline: as §2
MGC-803 [15] = experiment: Induction of apoptosis in human MGC803 cells assessed as decrease in BCL-2 protein levels at 1 to 5 uM after 24 hrs by Western blot analysis; assay type: functional, cell-based; outline: as §2

Row | Structure (SMILES) | IC50 (MGC-803 [1]) [µM] | IC50 (NCI-H1650) [µM] | IC50 (HGC-27) [µM] | also measured
1 | CCCSc1nc(NCCc2cccs2)c2nc(Nc3ccccc3)sc2n1 | 11.3 | 10 | 17.7 | –
2 | CCCSc1nc(N2CCOCC2)c2nc(Nc3ccccc3)sc2n1 | 5.81 | 4.18 | 9.51 | –
3 | CCCSc1nc(Nc2ccc(OC)cc2)c2nc(Nc3ccccc3)sc2n1 | > 64 | 20.7 | 30.9 | –
4 | CCCSc1nc(Nc2ccccc2)c2nc(Nc3ccccc3)sc2n1 | 24.4 | 12.1 | 35.3 | –
5 | CCCSc1nc(NCc2ccco2)c2nc(Nc3ccccc3)sc2n1 | > 64 | 26.1 | 28 | –
6 | CCCSc1nc(NC2CC2)c2nc(Nc3ccccc3)sc2n1 | > 64 | 41.7 | 32.4 | –
7 | CCCCc1ccc(Nc2nc(SCCC)nc3sc(Nc4ccccc4)nc23)cc1 | 17.4 | 14.8 | 13.1 | –
8 | CCCSc1nc(N2CCN(Cc3ccccc3)CC2)c2nc(Nc3ccccc3)sc2n1 | 18.8 | 27 | > 64 | –
9 | CCCSc1nc(N2CCOCC2)c2nc(Nc3cccc4ccccc34)sc2n1 | 17.7 | 9.73 | 21.8 | –
10 | O=c1[nH]cc(F)c(=O)[nH]1 [FLUOROURACIL] | – | 12.5 | 8.22 | –
11 | CCCSc1nc(NCCc2cc3ccccc3[nH]2)c2nc(Nc3ccccc3)sc2n1 | 6.99 | 9.62 | 16.2 | –
12 | CCCSc1nc(N2CCOCC2)c2nc(Nc3ccccc3Cl)sc2n1 | 3.4 | 21.7 | 11.3 | –
13 | c1ccc(CSc2nc(N3CCOCC3)c3nc(Nc4ccccc4)sc3n2)cc1 | 1.03 | 2.1 | 1.23 | Activity (MGC-803 [2]): Dose-dependent effect; IC50 (GES1): 39 µM; Ratio IC50 [3]: 37.8; Activity (MGC-803 [4]): 11.5%; Activity (MGC-803 [5]): Dose-dependent effect; Activity (MGC-803 [6]): Active; inhibition at 3 µM (MGC-803 [7]): 86%; Activity (MGC-803 [8]): Tde; Activity (MGC-803 [9]): Active; Activity (MGC-803 [10]): Active; Activity (MGC-803 [11]): 73.9%; Activity (MGC-803 [12]): 43.8%; Activity (MGC-803 [13]): Active; Activity (MGC-803 [14]): Active; Activity (MGC-803 [15]): Active
14 | CCCSc1nc(N2CCSCC2)c2nc(Nc3ccccc3)sc2n1 | 12.3 | 12.9 | 28.5 | –
15 | CCCSc1nc(NCc2ccc(O)cc2)c2nc(Nc3ccccc3)sc2n1 | 21.9 | 9.23 | 17.3 | –
16 | CCCSc1nc(N2CCOCC2)c2nc(Nc3ccccn3)sc2n1 | 9.35 | 7.73 | 8.84 | –
17 | CCCSc1nc(Nc2ccc(Cl)cc2)c2nc(Nc3ccccc3)sc2n1 | 12.5 | 12 | 20.3 | –
